Data taken from ChEMBL document CHEMBL4480362, “Design and synthesis of DNA-intercalative naphthalimide-benzothiazole/cinnamide derivatives: cytotoxicity evaluation and topoisomerase-IIα inhibition” (Medchemcomm, 2019).
The source made the active and inactive calls. The calls are words filed in the database; no cut-off is given here.

Columns and labels:
MCF7 = experiment: Cytotoxicity against human MCF7 cells assessed as reduction in cell viability after 48 hrs by MTT assay; format: functional, cell-based; details: MCF7, 48 h
Method in brief: (§1)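 Cell lines from NCCS were grown in DMEM with 10% FBS, penicillin and streptomycin at 37 °C, 5% CO2. Cells were seeded, left 24 h, then exposed to compound for 48 h. MTT (5 mg/ml stock) was added for 4 h. Formazan was dissolved in DMSO and absorbance read at 570 nm.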

A549 = experiment: Cytotoxicity against human A549 cells assessed as reduction in cell viability after 48 hrs by MTT assay; format: functional, cell-based; details: A549, 48 h; method in brief: as §1
HT-29 = experiment: Cytotoxicity against human HT-29 cells assessed as reduction in cell viability after 48 hrs by MTT assay; format: functional, cell-based; details: HT-29, 48 h; method in brief: as §1
[1] = target: DNA topoisomerase 2-alpha (Homo sapiens) (UniProt P11388); experiment: Inhibition of topoisomerase 2 (unknown origin) assessed as reduction in decatenation of kinetoplast DNA at 100 uM incubated for 30 mins by ethidium bromide staining based gel electrophoresis method
DNA topoisomerase 2-alpha (Homo sapiens), sequence (P11388 whole entry): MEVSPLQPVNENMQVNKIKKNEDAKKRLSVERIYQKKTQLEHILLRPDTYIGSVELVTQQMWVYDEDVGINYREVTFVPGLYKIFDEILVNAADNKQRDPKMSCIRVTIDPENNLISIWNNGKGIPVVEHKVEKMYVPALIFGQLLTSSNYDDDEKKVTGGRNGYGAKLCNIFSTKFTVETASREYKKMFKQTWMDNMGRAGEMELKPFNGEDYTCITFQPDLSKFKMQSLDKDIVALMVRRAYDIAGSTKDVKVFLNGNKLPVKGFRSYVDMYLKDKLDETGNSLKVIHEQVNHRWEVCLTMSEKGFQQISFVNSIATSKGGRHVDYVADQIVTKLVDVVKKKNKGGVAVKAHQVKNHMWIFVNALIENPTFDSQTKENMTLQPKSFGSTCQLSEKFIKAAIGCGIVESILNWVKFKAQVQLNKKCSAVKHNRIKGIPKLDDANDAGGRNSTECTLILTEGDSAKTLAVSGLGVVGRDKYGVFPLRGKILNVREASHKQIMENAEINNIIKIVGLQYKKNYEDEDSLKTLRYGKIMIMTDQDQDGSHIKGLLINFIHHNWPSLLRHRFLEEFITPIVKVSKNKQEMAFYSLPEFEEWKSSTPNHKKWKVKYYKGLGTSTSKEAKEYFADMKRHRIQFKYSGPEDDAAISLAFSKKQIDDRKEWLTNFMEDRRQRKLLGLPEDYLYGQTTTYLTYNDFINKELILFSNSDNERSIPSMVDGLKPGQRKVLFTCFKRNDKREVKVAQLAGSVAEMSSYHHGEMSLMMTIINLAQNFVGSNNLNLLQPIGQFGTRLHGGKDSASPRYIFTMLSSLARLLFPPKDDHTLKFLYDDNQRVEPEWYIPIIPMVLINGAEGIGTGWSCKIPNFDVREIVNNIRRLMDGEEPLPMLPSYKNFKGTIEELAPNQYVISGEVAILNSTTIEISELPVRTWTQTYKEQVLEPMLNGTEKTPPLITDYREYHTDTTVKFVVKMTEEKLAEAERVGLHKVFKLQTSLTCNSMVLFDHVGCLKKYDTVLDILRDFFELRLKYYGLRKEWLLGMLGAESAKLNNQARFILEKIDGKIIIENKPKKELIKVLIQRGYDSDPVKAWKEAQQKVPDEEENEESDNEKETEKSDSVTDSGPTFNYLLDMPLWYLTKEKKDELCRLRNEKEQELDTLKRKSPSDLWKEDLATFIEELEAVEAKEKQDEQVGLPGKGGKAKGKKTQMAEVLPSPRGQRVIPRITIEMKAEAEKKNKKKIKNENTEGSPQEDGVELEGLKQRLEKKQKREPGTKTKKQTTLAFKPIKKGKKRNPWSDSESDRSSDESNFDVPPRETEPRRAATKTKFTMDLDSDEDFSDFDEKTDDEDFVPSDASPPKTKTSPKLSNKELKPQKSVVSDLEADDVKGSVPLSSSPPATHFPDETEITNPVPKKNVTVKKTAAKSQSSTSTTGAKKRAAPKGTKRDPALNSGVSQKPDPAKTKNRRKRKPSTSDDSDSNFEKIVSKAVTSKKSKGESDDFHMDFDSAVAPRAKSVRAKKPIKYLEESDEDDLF

Calf thymus DNA [2] = experiment: Binding affinity to calf thymus DNA assessed as increase in emission peak intensity at 10 uM by fluorescence spectroscopic method; format: nucleic-acid assay; details: Bos taurus
Method in brief: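 Compound held constant at 10 µM and titrated with CT DNA added in multiples of 0.5 µM, at 25 °C in a 1 cm quartz cuvette. Excitation at 350 nm; emission recorded from 355 to 500 nm after each addition. Spectra are averages of three scans.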

Calf thymus DNA [3] = experiment: Binding affinity to calf thymus DNA assessed as bathochromic shift at 25 uM by UV-vis spectra method; format: nucleic-acid assay; details: Bos taurus
Method in brief: (§2)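 CT DNA titrated into a cuvette holding about 25 µM hybrid in 100 mM TE (pH 7.0), at 25 °C with a 1 cm quartz cell. The compound stock was in DMSO, diluted into buffer. DNA was added stepwise until the hybrid absorption band stayed at a fixed wavelength. Solutions were prepared fresh the same day.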

Calf thymus DNA [4] = experiment: Binding affinity to calf thymus DNA assessed as absorption band formation at 25 uM by UV-vis spectra method; format: nucleic-acid assay; details: Bos taurus; method in brief: as §2
Calf thymus DNA [5] = experiment: Binding affinity to calf thymus DNA assessed as positive band formation at 15 to 30 uM by CD spectroscopic method; format: nucleic-acid assay; details: Bos taurus
Method in brief: (§3)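 CD spectra recorded from 225 to 325 nm with about 15 × 10^-6 M CT DNA. Compound:DNA molar ratios were 1:0 and 1:1, in 100 mM TE (pH 7.0) at 25 °C. Each spectrum is the average of three scans.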

[6] = tested on: Panel NCI-60 (60 carcinoma cell lines); experiment: Growth inhibition of human NCI60 cells after 72 hrs by SRB assay; format: functional
Calf thymus DNA [7] = experiment: Binding affinity to calf thymus DNA assessed as change in viscosity at 15 uM by ethidium bromide staining-based method; format: nucleic-acid assay; details: Bos taurus
Calf thymus DNA [8] = experiment: Binding affinity to calf thymus DNA assessed as hyperchromicity at 15 to 30 uM by CD spectroscopic method; format: nucleic-acid assay; details: Bos taurus; method in brief: as §3
Calf thymus DNA [9] = experiment: Binding affinity to calf thymus DNA assessed as hypochromic shift formation at 25 uM by UV-vis spectra method; format: nucleic-acid assay; details: Bos taurus; method in brief: as §2

`COc1ccc(/C=C/C(=O)N2CCN(CCN3C(=O)c4cccc5cccc(c45)C3=O)CC2)cc1O` gave an IC50 (MCF7) of 13.7 µM, an IC50 (A549) of 14.2 µM and an IC50 (HT-29) of 10.3 µM.
In the case of `O=C(/C=C/c1cc(F)ccc1F)N1CCN(CCN2C(=O)c3cccc4cccc(c34)C2=O)CC1`, the IC50 (MCF7) is reported as 11.2 µM, the IC50 (A549) is reported as 6.39 µM and the IC50 (HT-29) is reported as 4.18 µM.
`CN(C)CCN1C(=O)c2cccc3cc(N)cc(c23)C1=O` [AMONAFIDE] was tested, and the IC50 (MCF7) was 4.05 µM, the IC50 (A549) was 7.76 µM and the IC50 (HT-29) was 5.46 µM. The inhibition [1] was “inactive”.
With `COc1ccc2nc(NC(=O)CN3CCN(CCN4C(=O)c5cccc6cccc(c56)C4=O)CC3)sc2c1` the IC50 (MCF7) was 7.94 µM, the IC50 (A549) was 4.76 µM and the IC50 (HT-29) was 4.22 µM.
Molecule `O=C(CN1CCN(CCN2C(=O)c3cccc4cccc(c34)C2=O)CC1)Nc1ccc2ncsc2c1` has an IC50 (MCF7) of 7.91 µM, an IC50 (A549) of 4.07 µM and an IC50 (HT-29) of 3.72 µM. For the same molecule, the Activity (Calf thymus DNA [2]) was “Active”, the inhibition [1] was “Active” and the Activity (Calf thymus DNA [3]) was 2 nm. The Activity (Calf thymus DNA [4]) was “Active”, the Activity (Calf thymus DNA [5]) was “Active” and the GI50 [6] was 1.38 to 43.3 µM. For the same molecule, the Activity (Calf thymus DNA [7]) was “Active” and the Activity (Calf thymus DNA [8]) was “Active”.
Work on `Cc1nc2ccc(NC(=O)CN3CCN(CCN4C(=O)c5cccc6cccc(c56)C4=O)CC3)cc2s1` yielded an IC50 (MCF7) of 5.08 µM, an IC50 (A549) of 3.89 µM and an IC50 (HT-29) of 3.47 µM. For the same molecule, the Activity (Calf thymus DNA [2]) was “Active”, the Activity (Calf thymus DNA [9]) was “Active” and the inhibition [1] was “Active”. For the same molecule, the Activity (Calf thymus DNA [5]) was “Active”, the GI50 [6] was 1.19 to 14.1 µM and the Activity (Calf thymus DNA [7]) was “Active”. The Activity (Calf thymus DNA [8]) was “Active”.
For `Cc1ccc2nc(NC(=O)CN3CCN(CCN4C(=O)c5cccc6cccc(c56)C4=O)CC3)sc2c1`, the IC50 (MCF7) was 15 µM, the IC50 (A549) was 8.07 µM and the IC50 (HT-29) was 4.07 µM.
In the case of `O=C(/C=C/c1cc(F)c(F)c(F)c1)N1CCN(CCN2C(=O)c3cccc4cccc(c34)C2=O)CC1`, the IC50 (MCF7) is reported as 19.5 µM, the IC50 (A549) is reported as 14.8 µM and the IC50 (HT-29) is reported as 13.8 µM.
In the case of `O=C(/C=C/c1ccc2c(c1)OCO2)N1CCN(CCN2C(=O)c3cccc4cccc(c34)C2=O)CC1`, the IC50 (MCF7) is reported as 18 µM, the IC50 (A549) is reported as 4.79 µM and the IC50 (HT-29) is reported as 3.8 µM. The Activity (Calf thymus DNA [2]) was “Active”, the Activity (Calf thymus DNA [9]) was “Active” and the inhibition [1] was “Active”. The Activity (Calf thymus DNA [4]) was “Active”, the Activity (Calf thymus DNA [5]) was “Active” and the Activity (Calf thymus DNA [7]) was “Active”.
In the case of `COc1cccc(/C=C/C(=O)N2CCN(CCN3C(=O)c4cccc5cccc(c45)C3=O)CC2)c1`, the IC50 (MCF7) is reported as 34.1 µM, the IC50 (A549) is reported as 21.7 µM and the IC50 (HT-29) is reported as 15.6 µM. The Activity (Calf thymus DNA [8]) was “Active”.
For `Cc1cc2nc(NC(=O)CN3CCN(CCN4C(=O)c5cccc6cccc(c56)C4=O)CC3)sc2cc1C`, the IC50 (MCF7) was 12.6 µM, the IC50 (A549) was 6.2 µM and the IC50 (HT-29) was 4.98 µM.
Work on `O=C(CN1CCN(CCN2C(=O)c3cccc4cccc(c34)C2=O)CC1)Nc1nc2ccccc2s1` yielded an IC50 (MCF7) of 26.5 µM, an IC50 (A549) of 14.8 µM and an IC50 (HT-29) of 10.8 µM.
`CN(C)c1ccc(/C=C/C(=O)N2CCN(CCN3C(=O)c4cccc5cccc(c45)C3=O)CC2)cc1` gave an IC50 (MCF7) of 13.1 µM, an IC50 (A549) of 8.26 µM and an IC50 (HT-29) of 4.01 µM.
With `CCOc1ccc(/C=C/C(=O)N2CCN(CCN3C(=O)c4cccc5cccc(c45)C3=O)CC2)cc1` the IC50 (MCF7) was 28.9 µM, the IC50 (A549) was 19.4 µM and the IC50 (HT-29) was 12 µM.
For `O=C(/C=C/c1ccc(F)c(F)c1)N1CCN(CCN2C(=O)c3cccc4cccc(c34)C2=O)CC1`, the IC50 (MCF7) was 28.3 µM, the IC50 (A549) was 18.4 µM and the IC50 (HT-29) was 13.4 µM.
With `CCOc1ccc2nc(NC(=O)CN3CCN(CCN4C(=O)c5cccc6cccc(c56)C4=O)CC3)sc2c1` the IC50 (MCF7) was 17.4 µM, the IC50 (A549) was 16.6 µM and the IC50 (HT-29) was 11.1 µM.
`O=C(/C=C/c1ccccc1)N1CCN(CCN2C(=O)c3cccc4cccc(c34)C2=O)CC1` showed an IC50 (MCF7) of 22.9 µM, an IC50 (A549) of 21.9 µM and an IC50 (HT-29) of 16 µM. The Activity (Calf thymus DNA [2]) was “Active”, the inhibition [1] was “inactive” and the Activity (Calf thymus DNA [7]) was “inactive”. For the same molecule, the Activity (Calf thymus DNA [8]) was “Active”.
`COc1ccc(/C=C/C(=O)N2CCN(CCN3C(=O)c4cccc5cccc(c45)C3=O)CC2)c(OC)c1` showed an IC50 (MCF7) of 28.7 µM, an IC50 (A549) of 27.2 µM and an IC50 (HT-29) of 23.9 µM.
`O=C(/C=C/c1ccc(F)cc1F)N1CCN(CCN2C(=O)c3cccc4cccc(c34)C2=O)CC1` gave an IC50 (MCF7) of 23.5 µM, an IC50 (A549) of 16.2 µM and an IC50 (HT-29) of 17.4 µM.
`O=C(/C=C/c1cccc(C(F)(F)F)c1)N1CCN(CCN2C(=O)c3cccc4cccc(c34)C2=O)CC1` gave an IC50 (MCF7) of 26.4 µM, an IC50 (A549) of 19.7 µM and an IC50 (HT-29) of 17 µM.
With `O=C(/C=C/c1cc(F)cc(F)c1)N1CCN(CCN2C(=O)c3cccc4cccc(c34)C2=O)CC1` the IC50 (MCF7) was 13.7 µM, the IC50 (A549) was 6.41 µM and the IC50 (HT-29) was 8.39 µM.
